Assay results gathered from unrelated publications.
Compare with care: the assays were run in different laboratories.
Target: Vascular endothelial growth factor receptor 1 (FLT1, Homo sapiens, UniProt P17948)

| Compound | observed | mode | method | tested at | endpoint | result |
| --- | --- | --- | --- | --- | --- | --- |
| C#Cc1n[nH]c2c(-c3cn([C@@H](C)c4ccccn4)c(=O)[nH]c3=O)cc(F)cc12 | enzyme activity | inhibitor | – | 0.1 µM | inhibition | 2% |
| Cn1cncc1[C@](O)(COc1ccc(C#N)cc1-c1ccc(OC(F)(F)F)cc1)c1ccc(C#N)cc1 | cell-free assay | – | competition with immobilised ligand | 1 µM | remaining binding | 98% |
| COc1ncccc1-c1cnn2ccc(N3CCN(C(=O)OC(C)C)CC3)nc12 | binding | – | competition with immobilised ligand | 1 µM | remaining binding | 100% |
| Nc1ncc(-c2nc(N3CCOCC3)nc(N3CCOCC3)n2)c(C(F)F)n1 | cell-free assay | – | competition with immobilised ligand | 10 µM | remaining binding | 91% |
| COCc1c(-c2cc3cc(C)cc(OC)c3s2)c2c(N)ncnn2c1CN1CCNC(=O)C1 | cell-free assay | – | competition with immobilised ligand | 1 µM | inhibition | 91.7% |
| Cn1cc(-c2cc(F)cc(N3CCn4c(cc5c4CCCC5)C3=O)c2CO)cc(Nc2ccc(N3CCN(C4COC4)CC3)cn2)c1=O | enzyme activity | inhibitor | – | 0.1 µM | inhibition | 5% |
| C#Cc1n[nH]c2c(-c3cn([C@@H](C)c4ccccc4)c(=O)[nH]c3=O)cc(F)cc12 | enzyme activity | inhibitor | – | 0.1 µM | inhibition | 1.9% |
| CC(C)(C)c1cc(C=C(C#N)C#N)cc(Br)c1O | enzyme activity | inhibitor | – | 0.5 µM | remaining activity | 92.5% |
| O=C(Nc1cccnn1)N1CCN([C@@H]2CCOc3cc(C(F)(F)F)ccc32)CC1 | enzyme activity | inhibitor | – | 20 µM | inhibition | 2% |
| Cc1ncc(C)n2nc(/C=C/c3nc(N4CCCC4)cc(N4CCOCC4)n3)nc12 | enzyme activity | inhibitor | – | 10 µM | inhibition | -6% |
| Cn1cc(-c2cccc(N3CCc4c(sc5c4CC(C)(C)C5)C3=O)c2CO)cc(Nc2ccncn2)c1=O | enzyme activity | inhibitor | – | 1 µM | inhibition | 2% |
| O=c1[nH]c2ccccc2n1C1CCN(Cc2ccc(-c3[nH]c4cc5ncnc5cc4nc3-c3ccccc3)cc2)CC1 | cell-free assay | – | – | 0.5 µM | remaining signal | 92.2% |
